These results are taken from ChEMBL document CHEMBL1155058, “N-Arylmethyl substituted iminoribitol derivatives as inhibitors of a purine specific nucleoside hydrolase” (Bioorg Med Chem, 2008).

Molecules are shown by their SMILES.

This test is described as follows: Inhibition of Trypanosoma vivax IAG-NH expressed in Escherichia coli WK6 cells. A digest of the protocol:
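Recombinant N-terminal His6-tagged enzyme, purified by Ni-NTA affinity and Superdex-200 gel filtration, concentration per monomer from ε280 47752 M-1cm-1. […] Initial rates fitted to competitive inhibition equation.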

Take `OC[C@@H]1[C@@H](O)[C@@H](O)CN1Cc1c[nH]c2c(O)ncnc12`: the Ki was determined as 4.4 nM.
As to `N#Cc1ccc(CN2C[C@H](O)[C@H](O)[C@H]2CO)cc1`, the Ki was 26000 nM. Against the preceding compound, the Ki is about 5900-fold higher.
For the compound `N#Cc1cccc(CN2C[C@H](O)[C@H](O)[C@H]2CO)c1`, the affinity corresponds to a Ki of 3800 nM.
Turning to `OC[C@@H]1[C@@H](O)[C@@H](O)CN1Cc1cccc2cccnc12`, the Ki is 10.8 nM.
Compound `Nc1ncccc1CN1C[C@H](O)[C@H](O)[C@H]1CO` returned a Ki of 120000 nM.
The figure for `OC[C@@H]1[C@@H](O)[C@@H](O)CN1Cc1cccc(-n2cccc2)c1` is 3400 nM; for `OC[C@@H]1[C@@H](O)[C@@H](O)CN1Cc1cnc2ccccc2c1` it is 20000 nM; for `OC[C@@H]1[C@@H](O)[C@@H](O)CN1Cc1nccc2ccccc12` it is 750 nM.
`Nc1ncnc2c(CN3C[C@H](O)[C@H](O)[C@H]3CO)c[nH]c12` registered a Ki of 4.1 nM.
The figure for `COc1cccc2c(CN3C[C@H](O)[C@H](O)[C@H]3CO)c[nH]c12` is 2300 nM; for `OC[C@@H]1[C@@H](O)[C@@H](O)CN1Cc1c[nH]c2ccccc12` it is 12000 nM.
As for `OC[C@@H]1[C@@H](O)[C@@H](O)CN1Cc1ccc(I)cc1`, the affinity corresponds to a Ki of 4300 nM.
`OC[C@@H]1[C@@H](O)[C@@H](O)CN1Cc1ccccc1`: the affinity, expressed as Ki, was 59000 nM.
`O=[N+]([O-])c1cccc(CN2C[C@H](O)[C@H](O)[C@H]2CO)c1` yielded a Ki of 23000 nM. This Ki is about 2.6-fold lower than that of the compound before.
As for `Cc1nc(-c2ccccc2)ncc1CN1C[C@H](O)[C@H](O)[C@H]1CO`, the figure is 43000 nM; as for `OC[C@@H]1[C@@H](O)[C@@H](O)CN1Cc1ccc(-n2cncn2)cc1`, 1200 nM; as for `COc1ccc(CN2C[C@H](O)[C@H](O)[C@H]2CO)cn1`, 32000 nM.
As for `Cc1nn(-c2ccccc2)nc1CN1C[C@H](O)[C@H](O)[C@H]1CO`, the figure is 63 nM.
The figure for `OC[C@@H]1[C@@H](O)[C@@H](O)CN1Cc1ccc(-n2cccn2)cc1` is 1200 nM; for `Cn1c(CN2C[C@H](O)[C@H](O)[C@H]2CO)nc2ccccc21` it is 2100 nM; for `OC[C@@H]1[C@@H](O)[C@@H](O)CN1Cc1ccncc1` it is 20000 nM.
For `OC[C@@H]1[C@@H](O)[C@@H](O)CN1Cc1ccc(-n2cccc2)cc1`, the Ki amounted to 1000 nM.
As to `OC[C@@H]1[C@@H](O)[C@@H](O)CN1Cc1ccnc2ccccc12`, the Ki is 29000 nM. This Ki is about 29-fold higher than that of the compound before.
As for `OC[C@@H]1[C@@H](O)[C@@H](O)CN1Cc1ccc2ccccc2c1`, the figure is 2000 nM; as for `OC[C@@H]1[C@@H](O)[C@@H](O)CN1Cc1ccc2cccc(O)c2n1`, 1000 nM; as for `OC[C@@H]1[C@@H](O)[C@@H](O)CN1Cc1ccc2cccnc2c1`, 720 nM.
In turn, `Cn1nnc2cc(CN3C[C@H](O)[C@H](O)[C@H]3CO)ccc21` had a Ki of 720 nM.
Consider `O=[N+]([O-])c1ccc(CN2C[C@H](O)[C@H](O)[C@H]2CO)cc1`, for which the Ki was 7500 nM.
`OC[C@@H]1[C@@H](O)[C@@H](O)CN1Cc1ccc2ccccc2n1` had a Ki of 180 nM.

For orientation: Ki means the equilibrium dissociation constant of an inhibitor or competing ligand from its target. Low values mean higher affinity, high ones lower affinity.
